# Assay outcomes from PubChem BioAssay.
# SKN-1 block = C. elegans SKN-1 inhibition. 360,000 tested, 0.49% active. AID 624304. inhibition, % at 21.8 µM. C. elegans VP596 Pgst-4::GFP/RFP ratio, acrylamide-induced, 24 h;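 active = interference check ratio from 0.5 to 1.5 plus GFP to RFP signal ratio inhibition reaching or exceeding a fixed threshold, cut at about 30% in these data, passing the limit was not always enough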
# Rin1 Abl inh = inhibitors of human Rin1-Abl protein interaction; TR-FRET Rin1/Abl binding, biochemical; inhibition, % at 7.35 µM; 360,000 tested, 0.4% active; in the data active = inhibition above about 5%, passing the limit was not always enough
# Rce1 inhib = blocks yeast Ras-converting enzyme; Q03530; yeast membranes, quenched prenylated peptide cleavage fluorescence; calls only; 290,000 tested, 0.27% active;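 active = fall in fluorescence gain of 50% or more versus controls, with final raw signal at or below 3038400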;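 note: plate controls were neutral control wells for no effect and wells lacking membranes for full effect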
# Target sequence (Q03530 whole entry, looked up): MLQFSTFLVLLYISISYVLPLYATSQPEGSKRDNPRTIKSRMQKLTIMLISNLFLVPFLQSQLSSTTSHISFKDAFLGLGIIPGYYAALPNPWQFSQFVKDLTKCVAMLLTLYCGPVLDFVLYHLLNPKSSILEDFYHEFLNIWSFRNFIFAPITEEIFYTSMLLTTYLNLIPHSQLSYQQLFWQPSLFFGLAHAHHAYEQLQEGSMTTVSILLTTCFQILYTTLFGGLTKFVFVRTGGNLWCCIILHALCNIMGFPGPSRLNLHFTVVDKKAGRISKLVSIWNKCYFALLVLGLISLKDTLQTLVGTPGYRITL
# T cell modulator = T cell immune modulation candidate; response (vesicle binding), % at 7 µM; 2C CD8+ T cell-vesicle binding, flow cytometry; hits give low values; 330,000 tested, 0.068% active;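 active = response, share of CD8 T cells binding vesicles, and their 90th percentile fluorescence all below set limits, cut at about 80% in these data, passing the limit was not always enough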;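 note: values below 100% mean blocked vesicle binding to the CD8+ T cells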
#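 System: murine 2C transgenic CD8+ T lymphocytes; also added: QL9-loaded Drosophila micro-vesicles; times: binding 1.5 h at 37 °C; measured by: flow cytometry, PE anti-B7-1 (FL2) versus Alexa647 anti-CD8 (FL8), PFA-fixed; control set: Peptide-free naked vesicles (low) and QL9 vesicles with 0.7% DMSO vehicle (high)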
# Myeloid diff MLP = compounds promoting myeloid differentiation | calls only at 10 µM | 360,000 tested, 1% active | ER-HoxA9 myeloid progenitors, lysozyme-GFP differentiation, flow cytometry;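 active = normalized GFP-positive differentiation at or above the plate's own cutoff, the solvent-only control mean plus 3 SD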;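 note: cells exposed to compound for four days before flow analysis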
# GRK2 aptamer HTS = inhibitors of human GRK2 displacing RNA aptamer | bead flow cytometry, FAM-aptamer displacement from GRK2 | inhibition of aptamer binding, % at 10 µM | AID 488847 | P25098 | 330,000 tested, 0.59% active;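 active = inhibition of aptamer binding above 40%, roughly 3 SD of noise, on plates passing a quality check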;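 note: median bead fluorescence of bound FAM aptamer so fluorescent compounds give negative values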
# * marks the source's active call; other numbers are inactive results; i = inactive; . = no result given; + = active, no number; ! = a repeat was not active. In the library only some 2.6% were active in any assay of this set; here they are far more common.
SMILES,SKN-1 block,Rin1 Abl inh,Rce1 inhib,T cell modulator,Myeloid diff MLP,GRK2 aptamer HTS
Fc1ccccc1-c1nc(-c2ccc(Cl)cc2)no1,36.0*,-2.0,i,396.0,i,0.0
COc1ccc(NC(=O)COC(=O)CC2CCCC2)cc1,-7.5,2.6,.,546.7,i,2.0
Cc1c(C(=O)NNC(=O)c2cccnc2)cccc1[N+](=O)[O-],-10.9,2.1,.,0.0*,i,0.0
CCCCNC(=O)C1(NC(=O)Nc2ccc(C)cc2)CCCCC1,8.2,0.7,i,232.0,i,0.0
CC(CCc1ccco1)NC(=O)CSc1cc(=O)n(C)c2ccccc12 (centres undefined),37.1*,-22.5,i,0.0,i,5.0
CCCS(=O)(=O)NC(=O)C1(C)CCCN(C(=O)c2cccc(OC(F)(F)F)c2)C1 (centres undefined),6.6,-1.8,.,.,i,.
C/C(=N/NC(=O)CNc1ccc(C)cc1)c1ccc(Cl)cc1,9.6,-1.9,i,253.8,i,0.0
O=C(CSc1nnc(CNC(=O)c2ccco2)o1)Nc1ccc(Cl)cc1,11.6,0.8,i,592.5,i,4.0
O=C(OCc1cccc(Cl)c1)c1cc(S(=O)(=O)N2CCCCC2)ccc1N1CCOCC1,21.9,-0.8,i,0.0,+,0.0
CCC(=O)NCCc1nc2cc(NC(=O)c3ccccc3Cl)ccc2n1C,-14.2,3.1,i,174.2,i,0.0
CSC(=NCCCN1CCOCC1)NS(=O)(=O)c1cccs1,43.3*!,-2.2,i,391.7,i,2.0
Cc1cc2c(SCC(=O)Nc3cccc(O)c3)ncnc2s1,-13.1,2.5,.,.,+,.
COc1cc(/C=N/Nc2nncc3ccccc23)cc(OC)c1OC,-3.5,0.1,i,169.7,+,2.0
COc1ccc(-c2ccc3oc(-c4ccsc4)c(-c4ccc(Br)nc4)c3c2)cc1,.,.,.,858.3,.,4.0
Cc1cc(C(=O)Cn2nnc3ccccc3c2=O)c(C)n1-c1ccccc1F,-11.9,1.8,i,381.8,+,0.0
CCOC(=O)c1sc2nc(C3CC3)cc(-c3ccc(OC)cc3)c2c1N,-10.7,-1.4,+,194.4,i,0.0
CC1CCN(C(=O)COC(=O)/C=C/c2ccc(Br)o2)CC1,-2.8,-1.7,.,162.8,i,0.0
Cc1ccc(C)c(OCCC(=O)NCCc2ccc(S(N)(=O)=O)cc2)c1,-0.8,-1.9,i,335.0,i,0.0
Clc1ccc(OCc2cnc(Cl)s2)cc1,61.3*,4.5,i,429.1,i,0.0
CCOc1ccc(C(=O)NNC(=O)CCNC(=O)c2ccco2)cc1OC,14.0,-0.8,i,i,i,0.0
O=C1NC(=O)C([N+](=O)[O-])=C(O)C1=O,3.9,-1.7,.,.,i,.
COc1ccc(-n2ncc3c2CC(C)(C)CC3NC(=O)CCCN2CCCC2=O)cc1 (centres undefined),-2.0,0.0,i,457.0,i,3.0
CCCC1=[N+](CC)CCn2c(C)ccc21,6.7,0.7,i,311.7,i,1.0
CCN(CCC(=O)O)c1ccccc1,-1.2,3.4,i,304.1,i,1.0
Cc1cccc(C(=O)OC(C)C(=O)N2CCN(Cc3ccccc3)CC2)c1 (centres undefined),-6.0,-0.2,.,.,i,.
SMILES,SKN-1 block,Rin1 Abl inh,Rce1 inhib,T cell modulator,Myeloid diff MLP,GRK2 aptamer HTS
Clc1ccc(-c2ccnc(-n3cccc3)n2)s1,43.0*,-6.4,i,112.3,i,5.0
CS(=O)(=O)N1CCc2cc(C(=O)N3CCN(c4ccccc4F)CC3)ccc21,25.4,4.2,i,591.1,+,4.0
CCN1C(Nc2ccccc2)=NC[C@@H]1CC(C)C,20.0,1.4,i,437.6,i,4.0
NC(=O)[C@@H]1CC2(CC(c3cccc(NC(=O)COc4ccc(Cl)cc4)c3)=NO2)CN1C(=O)COc1ccc(Cl)cc1 (some centres undefined),2.4,2.0,i,211.4,i,2.0
O=[N+]([O-])c1ccc(Nc2ccc(Cl)cc2)nc1,39.0*,0.5,i,529.3,i,1.0
O=[N+]([O-])c1ccc(Oc2cccc3cccnc23)c([N+](=O)[O-])c1,-4.3,0.1,i,242.8,+,0.0
Nc1nc(-c2ccccc2)c(N=Nc2ccccc2Cl)s1,48.6*,4.7,i,255.6,i,1.0
COc1ccccc1-c1noc(CCC(=O)NC2CCCCC2)n1,6.3,-5.1,i,529.3,i,0.0
O=C1c2ccccc2C(=O)N1CCc1nc(-c2ccc(Cl)cc2)no1,47.8*,-1.1,i,929.6,i,3.0
O=C(COc1ccccc1)NS(=O)(=O)c1ccc(Cl)cc1,-1.2,-2.5,i,287.1,i,0.0
Cc1cc(C)c2nc(-c3ccccn3)cc(C(=O)Nc3ccc(S(=O)(=O)Nc4onc(C)c4C)cc3)c2c1,5.1,1.6,i,219.2,i,6.0
O=C1c2cccnc2-c2ncccc21,4.2,-8.0,i,531.2,i,0.0
CC1Cc2nc(SCC(=O)NCc3ccccc3)n(Cc3ccccc3)c(=O)c2S1 (centres undefined),15.0,-0.6,i,656.0,i,2.0
O=C(O)CCC(=O)OCCN(Cc1ccc(Oc2ccc([N+](=O)[O-])cc2)cc1)C(=O)C(Cl)Cl,17.5,-0.6,.,.,i,.
CCOC(=O)c1nc2cc3n(c(C)c-2c1C)C(C)C(CC)=C3C (centres undefined),-7.2,-0.6,+,114.5,i,1.0
Cc1cccc(C)c1N(CC(=O)Nc1cccc(N(C)S(C)(=O)=O)c1)S(C)(=O)=O,36.9*,0.0,i,347.9,i,0.0
CCOC(CCn1c(SCc2cccc([N+](=O)[O-])c2)nc2ccccc2c1=O)OCC,7.5,-2.5,i,69.1,+,2.0
Cc1cccn2c(=O)c(C=Nc3ccccc3)c(NCc3ccco3)nc12,40.8*,-3.5,i,217.2,i,0.0
